Results pooled from the literature.
Lines come from different studies, so protocols differ.
Target: Dual specificity testis-specific protein kinase 1 (TESK1, Homo sapiens, UniProt Q15569)

`COc1cc(/C=C/C(=O)CC(=O)/C=C/c2ccc(O)c(OC)c2)ccc1O` has an activity vs control of 101% (enzyme activity, inhibitor; 1 µM).
For `CC(C)(O)[C@H]1CC[C@H](Nc2ccc3ncc(-c4cccc(C(F)(F)F)c4)n3n2)CC1`, the remaining activity was 83.5% (enzyme activity, inhibitor; 1 µM).
The remaining signal of `Nc1ncnc2occ(-c3ccc(NC(=O)Nc4cc(C(F)(F)F)ccc4F)cc3)c12` is reported as 7.4% (cell-free assay, inhibitor; 20 µM).
With `O=C(Nc1cnn(-c2csc(C(=O)NC3COC3)c2)c1)Nc1ccccc1Cl` the remaining activity was 100% (enzyme activity, inhibitor; 5 µM).
The remaining binding of `c1ccc(N2CCN(Cc3nc4ccccc4[nH]3)CC2)nc1` is reported as 97% (binding, competition with immobilised ligand; 1 µM).
`Cc1ccc(C(=O)Nc2ccc(CN3CCN(C)CC3)c(C(F)(F)F)c2)cc1C#Cc1cnc2cccnn12` has a remaining activity of 100% (enzyme activity, inhibitor; 23.5 nM).
With `O=C1CCc2cc(Nc3cc(OC4CCOCC4)c([N+](=O)[O-])cc3Cl)ccc2N1` the remaining binding was 92% (cell-free assay, competition with immobilised ligand; 1 µM).
`COc1cc(Nc2cnc(C#N)c(O[C@H](C)CN(C)C)n2)ncc1-c1cnn(C)c1` gave a remaining activity of 110% (enzyme activity, inhibitor, radiometric; 1 µM).
The remaining activity of `Cc1sc(C(=O)NC2COC2)cc1-n1cc(NC(=O)Nc2c(F)cccc2Cl)cn1` is reported as 88% (enzyme activity, inhibitor; 10 µM).
